Laboratory results taken from ChEMBL document CHEMBL1944509, “Methyl-monofluorination of ibuprofen selectively increases its inhibitory activity toward cyclooxygenase-1 leading to enhanced analgesic activity and reduced gastric damage in vivo” (Bioorg Med Chem Lett, 2011).

Tests used:
Nucleic Acid [1] = test: Ratio of drug level in brain to plasma in ICR mouse at 10 mg/kg, po after 6 hrs by HPLC/MS/MS analysis; format: ADME, organism-based; parameters: dose 10 mg/kg, route oral
Rattus norvegicus = test: Gastrointestinal toxicity in Wistar rat assessed as ulcerogenic effect at 108.8 mg/kg, po measured after 17 hrs post treatment (Rvb =0.50 +/- 0.41); format: organism-based; parameters: dose 108.8 mg/kg, route oral; settings: in vivo
How it was run: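 Wistar rats, 150–200 g, eight per group, fasted at least 8 h with water ad libitum. Drug is given orally as a 0.5% CMC suspension at 10 ml/kg; controls get 0.5% CMC. Food is returned after 30 min. At 17 h rats are killed with CO₂ and stomachs removed. Damage score is the summed lesion lengths in mm per rat; mean ± SEM.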

[2] = Apparent half life in ICR mouse at 10 mg/kg, po; format: ADME, organism-based; parameters: dose 10 mg/kg, route oral; settings: in vivo, read-out: t1/2(app) (converted)
[3] = target: T1, Prostaglandin G/H synthase 1 (Homo sapiens, UniProt P23219); test: Inhibition of COX1 in human HEL 92.1.7 cells assessed as thromboxane B2 production incubated for 30 mins before arachidonic acid addition measured after 15 mins by ELISA; format: cell-based
T1 sequence (P23219 whole entry): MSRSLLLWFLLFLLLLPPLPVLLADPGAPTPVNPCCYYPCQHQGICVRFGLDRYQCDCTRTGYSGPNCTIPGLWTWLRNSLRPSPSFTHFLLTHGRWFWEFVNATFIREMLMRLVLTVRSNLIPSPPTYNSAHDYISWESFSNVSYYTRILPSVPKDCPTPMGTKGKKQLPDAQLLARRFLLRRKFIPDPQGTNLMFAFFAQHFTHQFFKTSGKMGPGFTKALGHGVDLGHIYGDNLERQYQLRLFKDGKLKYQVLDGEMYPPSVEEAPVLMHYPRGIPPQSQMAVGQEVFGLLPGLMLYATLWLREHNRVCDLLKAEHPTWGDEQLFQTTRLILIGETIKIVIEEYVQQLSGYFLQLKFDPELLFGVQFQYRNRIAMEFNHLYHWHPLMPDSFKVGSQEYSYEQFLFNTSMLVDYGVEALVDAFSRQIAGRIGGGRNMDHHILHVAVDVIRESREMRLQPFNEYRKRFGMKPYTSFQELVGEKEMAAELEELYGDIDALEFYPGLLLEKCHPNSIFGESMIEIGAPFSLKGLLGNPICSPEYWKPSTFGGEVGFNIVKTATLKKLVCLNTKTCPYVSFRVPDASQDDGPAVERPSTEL
How it was run: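 HEL92.1.7 cells at 10⁸/ml in fresh medium, incubated with drug (10⁻⁶–10 μM range) for 30 min at 37 °C. TXB₂ is measured in cell-free supernatant by ELISA and expressed as a ratio to vehicle-only cultures; mean ± SD; IC50 from the concentration–response curve.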

Nucleic Acid [4] = test: Ratio of drug level in brain to plasma in ICR mouse at 10 mg/kg, po after 0.083 hrs by HPLC/MS/MS analysis; format: ADME, organism-based; parameters: dose 10 mg/kg, route oral
Mus musculus = test: Ratio of drug level in brain to plasma in ICR mouse at 10 mg/kg, po
[5] = target: T1, Prostaglandin G/H synthase 1; test: Ratio of ibuprofen IC50 to compound IC50 for human COX1 in HEL 92.1.7 cells

Which BPR (Nucleic Acid [1]) does the source give for `CC(C)Cc1ccc([C@H](C)C(=O)O)cc1` [DEXIBUPROFEN] here?
The BPR was 0.036 mL/g.

For `CC(C)Cc1ccc([C@H](CF)C(=O)O)cc1`, which Activity (Rattus norvegicus) is on record?
The Activity was “Toxic”.

And the half-life [2]?
The half-life was 45 min.

What about the IC50 [3] of the same molecule?
The IC50 was 1.23 nM.

What about the inhibition [3] of the same molecule?
The inhibition was “Dose-dependent effect”.

What about the BPR (Nucleic Acid [4]) of the same molecule?
Its BPR is 0.027 mL/g.

And the BPR (Mus musculus)?
Its BPR is 0.025 mL/g.

And the Ratio IC50 [5]?
Its Ratio IC50 is 80.
